Test results published in ChEMBL document CHEMBL4400507, “Discovery of Novel Transient Receptor Potential Vanilloid 4 (TRPV4) Agonists as Regulators of Chondrogenic Differentiation: Identification of Quinazolin-4(3 H)-ones and in Vivo Studies on a Surgically Induced Rat Model of Osteoarthritis” (J Med Chem, 2019).
Converted amounts (≈) assume the structure as drawn. The source made the active and inactive calls. The calls are words filed in the database; no cut-off is given here.

Key:
[1] = molecular target: T1, Transient receptor potential cation channel subfamily V member 4 (Homo sapiens, UniProt Q9HBA0); test: Agonist activity at recombinant human TRPV4 expressed in […] cells at 10 uM by SOX9 luciferase reporter gene assay; assay type: cell-based
T1 sequence (Q9HBA0 whole entry): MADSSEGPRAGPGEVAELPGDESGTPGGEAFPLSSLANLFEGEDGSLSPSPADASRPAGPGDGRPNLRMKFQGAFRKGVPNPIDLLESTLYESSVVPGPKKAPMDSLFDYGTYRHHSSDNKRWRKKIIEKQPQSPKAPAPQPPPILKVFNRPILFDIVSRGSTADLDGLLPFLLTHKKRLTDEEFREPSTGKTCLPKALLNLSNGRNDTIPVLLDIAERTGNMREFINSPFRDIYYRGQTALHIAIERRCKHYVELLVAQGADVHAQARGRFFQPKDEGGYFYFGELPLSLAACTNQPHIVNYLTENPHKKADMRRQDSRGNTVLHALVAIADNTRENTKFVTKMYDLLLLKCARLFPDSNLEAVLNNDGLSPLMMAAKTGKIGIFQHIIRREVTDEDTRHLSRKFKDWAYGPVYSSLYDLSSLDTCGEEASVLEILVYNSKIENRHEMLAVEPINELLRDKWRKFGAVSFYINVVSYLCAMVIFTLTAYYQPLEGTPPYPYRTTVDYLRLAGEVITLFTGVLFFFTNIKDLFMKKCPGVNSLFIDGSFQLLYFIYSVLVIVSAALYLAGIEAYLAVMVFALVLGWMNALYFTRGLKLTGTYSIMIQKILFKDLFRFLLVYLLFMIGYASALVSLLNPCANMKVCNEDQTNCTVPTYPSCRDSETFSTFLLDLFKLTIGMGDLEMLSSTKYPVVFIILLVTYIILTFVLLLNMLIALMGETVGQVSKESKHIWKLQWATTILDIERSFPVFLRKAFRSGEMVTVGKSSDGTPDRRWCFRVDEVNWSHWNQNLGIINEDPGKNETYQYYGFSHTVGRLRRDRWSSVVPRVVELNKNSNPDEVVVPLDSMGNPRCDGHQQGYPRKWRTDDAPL
In short: (§1)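 ATDC5 cells stably carrying a SOX9 reporter gene construct and human TRPV4 (pcDNA3.1) were seeded at 2.0 × 10^4 cells/well and treated with compound. Luciferase luminescence was measured the next day.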

[2] = molecular target: T1, Transient receptor potential cation channel subfamily V member 4; test: Agonist activity at recombinant human TRPV4 expressed in […] cells by SOX9 luciferase reporter gene assay; assay type: cell-based; in short: as §1
[3] = molecular target: Transient receptor potential cation channel subfamily V member 1 (Homo sapiens) (UniProt Q8NER1); test: Agonist activity at human TRPV1 assessed as increase in intracellular calcium level at 10 uM relative to control; assay type: cell-based
Chain of Transient receptor potential cation channel subfamily V member 1 (Homo sapiens) (Q8NER1 whole entry): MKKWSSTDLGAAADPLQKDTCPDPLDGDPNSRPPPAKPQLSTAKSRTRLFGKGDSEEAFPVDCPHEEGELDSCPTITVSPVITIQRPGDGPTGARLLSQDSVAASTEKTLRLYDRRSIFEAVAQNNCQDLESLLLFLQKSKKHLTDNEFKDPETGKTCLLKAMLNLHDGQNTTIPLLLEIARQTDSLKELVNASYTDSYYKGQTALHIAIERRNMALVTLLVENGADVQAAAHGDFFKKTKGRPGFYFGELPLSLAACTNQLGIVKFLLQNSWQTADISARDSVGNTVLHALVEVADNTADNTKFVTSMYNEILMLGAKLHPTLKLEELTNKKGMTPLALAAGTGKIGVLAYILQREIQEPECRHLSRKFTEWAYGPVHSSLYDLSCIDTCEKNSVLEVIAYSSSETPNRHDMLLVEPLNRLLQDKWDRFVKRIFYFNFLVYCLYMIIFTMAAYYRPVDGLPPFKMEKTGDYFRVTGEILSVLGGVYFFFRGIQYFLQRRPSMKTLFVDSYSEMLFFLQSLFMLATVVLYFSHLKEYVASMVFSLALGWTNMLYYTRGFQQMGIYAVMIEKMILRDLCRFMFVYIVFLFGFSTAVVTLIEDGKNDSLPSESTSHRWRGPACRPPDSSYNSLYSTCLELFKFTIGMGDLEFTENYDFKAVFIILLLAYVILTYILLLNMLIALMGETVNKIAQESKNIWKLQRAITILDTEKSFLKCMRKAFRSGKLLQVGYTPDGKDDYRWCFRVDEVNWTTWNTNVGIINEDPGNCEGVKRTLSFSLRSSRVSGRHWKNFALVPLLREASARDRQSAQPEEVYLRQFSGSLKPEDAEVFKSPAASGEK

Homo sapiens [4] = organism: Homo sapiens; test: Induction of chondrogenesis in normal human articular chondrocytes at 62.5 to 1000 nM preincubated for 30 mins followed by medium replacement and measured after 3 days by Alcian blue-staining based assay; assay type: functional, cell-based
In short: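 Normal human articular chondrocytes were exposed to agonist for 30 min, then the medium was replaced and the cells cultured 3 days. They were fixed in 95% methanol and stained overnight with 0.1% Alcian blue in 0.1 N HCl. Dye was extracted with 6 M guanidine-HCl for 2 h at room temperature, and OD was read at 600 nm.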

[5] = Solubility of the compound in saline; assay type: physicochemical
[6] = molecular target: T1, Transient receptor potential cation channel subfamily V member 4; test: Agonist activity at recombinant human TRPV4 expressed in HEK293 cells assessed as increase in intracellular calcium level after 30 mins by Fura-2 AM/Pluronic F-127 probe based fluorescence assay; assay type: cell-based
In short: (§2)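 HEK293 cells transiently expressing human TRPV4 were loaded with 5 µM Fura-2 AM plus 0.2% Pluronic F-127 for 30 min at 37 °C in HEPES buffer (pH 7.4, 1.8 mM CaCl2, 0.1% BSA). They were then washed and resuspended. Intracellular Ca2+ was read by Fura-2 ratio imaging (excitation 340/380 nm, emission 510 nm).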

Homo sapiens [7] = organism: Homo sapiens; test: Induction of chondrogenesis in normal human articular chondrocytes at 500 nM preincubated for 30 mins followed by medium replacement and measured after 3 days by Alcian blue-staining based assay; assay type: functional, cell-based
In short: (§3)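 Normal human articular chondrocytes were stimulated with agonist for 30 min, then the medium was replaced. After 3 days' culture, cells were fixed in 95% methanol and stained overnight with 0.1% Alcian blue 8GS in 0.1 N HCl. Dye was extracted with 6 M guanidine-HCl for 2 h at room temperature and read at OD 600 nm.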

Homo sapiens [8] = organism: Homo sapiens; test: Induction of chondrogenesis in normal human articular chondrocytes at <500 nM preincubated for 30 mins followed by medium replacement and measured after 3 days by Alcian blue-staining based assay; assay type: functional, cell-based; in short: as §3
[9] = Toxicity in Sprague-Dawley rat model of medial meniscal tear-induced osteoarthritis assessed as effect on body weight at 5 to 10 uM administered intra-articularly into operated knee twice per week for 3 consecutive weeks and measured at week 4; conditions: in vivo, other
In short: (§4)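 Eight-week-old male SD rats, housed singly, had the medial meniscus cut. One week later they were grouped by body weight. The operated knee received 50 µL saline or 0, 5 or 10 µM solution intra-articularly twice weekly for 3 weeks, starting 1 week post-surgery. Deaths and systemic signs were checked by gross visual inspection, and final body weights were recorded. Rats were euthanized at week 4.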

[10] = Drug level in rat synovial fluid lavage dosed directly in to knee joints and measured after 30 mins by LC-MS method; assay type: ADME, organism-based; conditions: in vivo, other, 0.5 h
In short: (§5)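 Normal rats received an intra-articular knee injection. After euthanasia the joint was washed with saline and the synovial fluid lavage collected. Compound was quantified by LC-MS/MS and converted to joint concentration using the ratio of total protein in the lavage. Quantitation limits were 0.3–1 nmol/L.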

[11] = Drug level in rat synovial fluid lavage dosed directly in to knee joints and measured within 30 mins by LC-MS method; assay type: ADME, organism-based; conditions: in vivo, other, 0.5 h; in short: as §5
[12] = Systemic toxicity in Sprague-Dawley rat model of medial meniscal tear-induced osteoarthritis at 5 to 10 uM administered intra-articularly into operated knee twice per week for 3 consecutive weeks and measured at week 4; conditions: in vivo, other; in short: as §4
[13] = Toxicity in Sprague-Dawley rat model of medial meniscal tear-induced osteoarthritis assessed as death at 5 to 10 uM administered intra-articularly into operated knee twice per week for 3 consecutive weeks and measured at week 4; conditions: in vivo, other; in short: as §4
HL-60 = test: Cytotoxicity against human HL60 cells assessed as reduction in cell viability; assay type: cell-based
In short: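 HL-60 cell viability measured with an ATP-based assay.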

[14] = Genotoxicity in Salmonella typhimurium by Ames test; assay type: toxicity; conditions: salmonella enterica subsp. enterica serovar typhimurium
[15] = molecular target: T1, Transient receptor potential cation channel subfamily V member 4; test: Agonist activity at recombinant human TRPV4 expressed in HEK293 cells assessed as increase in intracellular calcium level at 10 uM after 30 mins by Fura-2 AM/Pluronic F-127 probe based fluorescence assay relative to control; assay type: cell-based; in short: as §2
Rattus norvegicus [16] = test: Induction of aggrecan mRNA expression in Sprague-Dawley rat model of medial meniscal tear-induced osteoarthritis at 5 to 10 uM administered intra-articularly into operated knee twice per week for 3 consecutive weeks measured after 21 days by RT-qPCR analysis; assay type: functional, organism-based
Rattus norvegicus [17] = test: Anti-osteoarthritis activity in Sprague-Dawley rat model of medial meniscal tear-induced osteoarthritis assessed as decrease in length of damage area at 5 to 10 uM administered intra-articularly into operated knee twice per week for 3 consecutive weeks and measured at week 4; assay type: functional, organism-based
In short: (§6)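 Male Sprague-Dawley rats, 8 weeks old. Medial meniscus cut through to mimic a complete tear. One week after surgery, rats were grouped by body weight: sham, MT vehicle, 5 μM, 10 μM. 50 µL saline or drug was injected intra-articularly into the operated knee twice weekly for 3 weeks, and knees were harvested at week 4. Sections of 5 μm were stained with safranin-O/Fast Green, and damaged width on the medial tibial plateau was measured by micrometer. Analysis by Dunnett's test; n = 5–15 per group.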

Homo sapiens [18] = organism: Homo sapiens; test: Induction of chondrogenesis in normal human articular chondrocytes at 62.5 nM preincubated for 30 mins followed by medium replacement and measured after 3 days by Alcian blue-staining based assay; assay type: functional, cell-based; in short: as §3
Rattus norvegicus [19] = test: Induction of SOX9 mRNA expression in Sprague-Dawley rat model of medial meniscal tear-induced osteoarthritis at 5 to 10 uM administered intra-articularly into operated knee twice per week for 3 consecutive weeks measured after 21 days by RT-qPCR analysis; assay type: functional, organism-based
Rattus norvegicus [20] = test: Bone anabolic effect in Sprague-Dawley rat model of medial meniscal tear-induced osteoarthritis assessed as induction of new extracellular matrix generation at 10 uM administered intra-articularly into operated knee twice per week for 3 consecutive weeks and measured at week 4 by safranin-O/Fast Green staining-based microscopic analysis; assay type: functional, organism-based
Rattus norvegicus [21] = test: Anti-osteoarthritis activity in Sprague-Dawley rat model of medial meniscal tear-induced osteoarthritis assessed as reduction in erosion of tibial plateau cartilage at 5 to 10 uM administered intra-articularly into operated knee twice per week for 3 consecutive weeks and measured at week 4; assay type: functional, organism-based; in short: as §6
[22] = Protein binding in plasma (unknown origin); assay type: ADME, cell-free

Row | Activity [1] [%] | SMILES | ECmax [2] [nM] | EC50 [6] [µM] | other results
1 | 29.4 | CCOC(=O)c1ccc(-n2c(N3CCN(C)CC3)nc3c(Cl)cccc3c2=O)cc1 | – | – | –
2 | 0 | COc1ccc(-n2c(N(C)CCN(C)C)nc3cc(F)ccc3c2=O)cc1 | – | – | –
3 | 7.8 | CCOC(=O)c1ccc(-n2c(N3CCN(C)CC3)nc3c(Br)cccc3c2=O)cc1 | – | – | –
4 | – | CN1CCN(c2nc3c(F)cccc3c(=O)n2-c2ccc(SC(F)(F)F)cc2)CC1 | 156 | 0.2 | Activity [3]: 3.1%; Activity (Homo sapiens [4]): Active; solubility [5]: 952 µg/mL (≈ 2170 µM)
5 | – | CC(C)C[C@H](NC(=O)c1cc2ccccc2s1)C(=O)NCCCN(C)S(=O)(=O)c1ccc(Cl)cc1Cl | 312 | 0.74 | Activity (Homo sapiens [7]): Active; solubility [5]: 3.6 µg/mL (≈ 6.31 µM); Activity (Homo sapiens [8]): inactive
6 | – | CCOC(=O)c1ccc(-n2c(N3CCN(C)CC3)nc3c(F)cccc3c2=O)cc1 | 625 | 0.92 | –
7 | 1.2 | CN1CCN(c2nc3cc(F)ccc3c(=O)n2-c2ccc(C(F)(F)F)cc2)CC12CC2 | – | – | –
8 | – | CN1CCN(c2nc3c(F)cccc3c(=O)n2-c2ccc(Cc3ccccc3)cc2)CC1 | 312 | 0.67 | Activity [3]: 1.5%; solubility [5]: 553 µg/mL (≈ 1290 µM)
9 | – | CN1CCN(c2nc3ccc(F)cc3c(=O)n2-c2ccc(OC(F)(F)F)cc2)CC1 | 2500 | 2.06 | Activity [3]: 5%
10 | 0.9 | CC(C)C[C@H]1CN(c2nc3cc(F)ccc3c(=O)n2-c2ccc(C(F)(F)F)cc2)CCN1C | – | – | –
11 | – | CC(C)c1ccc(-n2c(N3CCN(C)CC3)nc3c(F)cccc3c2=O)cc1 | 2500 | 0.91 | –
12 | – | CN1CCN(c2nc3cccc(F)c3c(=O)n2-c2ccc(OC(F)(F)F)cc2)CC1 | 1250 | 1.18 | Activity [3]: 3.7%
13 | 1.9 | CCOC(=O)c1ccc(-n2c(N3CCN(C(C)C)CC3)nc3c(F)cccc3c2=O)cc1 | – | – | –
14 | – | CN1CCN(c2nc3cc(F)ccc3c(=O)n2-c2ccc(OC(F)(F)F)cc2)CC1 | 625 | 0.663 | Activity [3]: 6.2%
15 | 0.3 | CCOC(=O)c1ccc(-n2c(N(C)C3CCN(C)C3)nc3c(F)cccc3c2=O)cc1 (stereo not drawn) | – | – | –
16 | – | CN1CCN(c2nc3c(F)cccc3c(=O)n2-c2ccc(Oc3ccc(F)cc3)cc2)CC1.Cl | – | – | Activity [9]: Non-Toxic; Drug uptake [10]: Not Active; Drug uptake [11]: Active; Activity [12]: Non-Toxic; Activity [13]: Non-Toxic
17 | – | CC(C)C[C@H](NC(=O)c1cc2ccccc2s1)C(=O)N1CCN(C(=O)[C@H](CO)NS(=O)(=O)c2ccc(Cl)cc2Cl)CC1 | – | 0.049 | –
18 | – | CN1CCN(c2nc3c(F)cccc3c(=O)n2-c2ccc(Oc3ccc(F)cc3)cc2)CC1 [listing 1 of 2 here] | – | 0.06 | Activity (HL-60): Non-Toxic; Activity [14]: Non-Toxic; solubility [5]: 743 µg/mL (≈ 1660 µM)
19 | 1.8 | CN1CCN(c2nc3cc(F)ccc3c(=O)n2-c2ccc(C(F)(F)F)cc2)CC1=O | – | – | –
20 | – | CC(C)[C@H]1CN(c2nc3cc(F)ccc3c(=O)n2-c2ccc(C(F)(F)F)cc2)CCN1C | 5000 | > 30 | –
21 | – | CN1CCN(c2nc3c(F)cccc3c(=O)n2-c2ccc(OC(F)(F)F)cc2)CC1 | 625 | 0.28 | Activity [3]: 2.2%; solubility [5]: 951 µg/mL (≈ 2250 µM)
22 | 5 | CN1CCN(c2nc3cc(F)ccc3c(=O)n2-c2ccc(C(F)(F)F)cc2)CC1(C)C | 10000 | > 30 | –
23 | – | CN1CCN(c2nc3c(F)cccc3c(=O)n2-c2ccc(Oc3ccccc3)cc2)CC1 | 39 | 0.125 | Activity [3]: 0.6%; solubility [5]: 745 µg/mL (≈ 1730 µM)
24 | 2.2 | CCOC(=O)c1ccc(-n2c(N3CCC(N(C)C)C3)nc3c(F)cccc3c2=O)cc1 (stereo not drawn) | – | – | –
25 | – | CN1CCN(c2nc3c(F)cccc3c(=O)n2-c2ccc(Oc3ccc(F)cc3)cc2)CC1 [listing 2 of 2 here] | 20 | – | Activity (Rattus norvegicus [16]): Dose-dependent effect; Activity [3]: 0.6%; Activity (Rattus norvegicus [17]): Dose-dependent effect; Activity (Homo sapiens [4]): Active; Activity (Homo sapiens [18]): Active; Activity (Rattus norvegicus [19]): Dose-dependent effect; Activity (Rattus norvegicus [20]): Active; Activity (Rattus norvegicus [21]): Dose-dependent effect
26 | – | CN1CCN(c2nc3c(F)cccc3c(=O)n2-c2ccc(OC3CCOCC3)cc2)CC1 | 2500 | 0.87 | Activity [3]: 8.7%; fraction unbound [22]: 0.297; solubility [5]: 1110 µg/mL (≈ 2520 µM)
27 | – | CN1CCN(c2nc3c(F)cccc3c(=O)n2-c2ccc(C(F)(F)F)cc2)CC1 | 2500 | 1.44 | –

Row | SMILES | Activity [1] [%] | ECmax [2] [nM] | EC50 [6] [µM] | other results
28 | COc1ccc(-n2c(N3CCNCC3)nc3cc(F)ccc3c2=O)cc1 | 1.8 | – | – | –
29 | Cc1ccc(-n2c(N3CCN(C)CC3)nc3c(Cl)cccc3c2=O)cc1 | 9 | – | – | –
30 | Cc1cccc(-n2c(N3CCN(C)CC3)nc3c(Cl)cccc3c2=O)c1 | 1.5 | – | – | –
31 | COc1ccc(-n2c(N3CCN(C)CC3)nc3ccccc3c2=O)cc1 | 13.2 | – | – | –
32 | COc1ccc(-n2c(N3CCN(C)CC3)nc3cc(F)ccc3c2=O)cc1 | 42.2 | 5000 | 4.7 | –
33 | COc1cccc2c(=O)n(-c3ccc(C)cc3)c(N3CCN(C)CC3)nc12 | 1.3 | – | – | –
34 | CN1CCN(c2nc3c(Cl)cccc3c(=O)n2-c2ccc(Cl)cc2)CC1 | 19.9 | – | – | ECmax [15]: 19%
35 | Cc1ccccc1-n1c(N2CCN(C)CC2)nc2c(Cl)cccc2c1=O | 0.4 | – | – | –
36 | CCN1CCN(c2nc3cc(F)ccc3c(=O)n2-c2ccc(OC)cc2)CC1 | 41 | – | 12.2 | –
